From ChEMBL document CHEMBL3351343, “Synthesis and biological evaluation of novel sigma-1 receptor antagonists based on pyrimidine scaffold as agents for treating neuropathic pain” (J Med Chem, 2014) come the findings set out here.

Molecules are shown by their SMILES. pKi: −log10 of the molar value. Some results are limits rather than exact numbers.

Data set [1] in a line: Tmax in Sprague-Dawley rat at 320 mg/kg, po by HPLC/MS/MS analysis. Type of data set: ADME, organism-based. More on the design: dose 320 mg/kg, route oral. The conditions noted are these: in vivo. The gist of the method: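 Sprague-Dawley rats (250 ± 5.0 g), n = 8/group, dosed iv via lateral tail vein at 16 mg/kg in 100% saline or by oral gavage at 320 mg/kg as suspension in 0.5% methylcellulose. Serial tail-vein blood into heparinized tubes at 30 min, 1, 2, 3, 4, 5, 6, 7 and 24 h. Plasma treated by acetonitrile protein precipitation, then HPLC/MS on C18 column, 40 °C.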

For data set [2], the target named is Norepinephrine transporter (Rattus norvegicus) (UniProt Q9WTR4). The data set is described as follows: Displacement of [N-methyl-3H]-nisoxetine from rat hippocampal membrane Noradrenaline transporter at 1 uM after 8 hrs by liquid scintillation counting analysis. Type of data set: tissue-based. The following applies: Hippocampus.
The subject of another data set is Rattus norvegicus. The data set is described as follows: Antineuropathic pain activity in po dosed Sprague-Dawley rat chronic constriction injury model assessed as inhibition of thermal hypersensitivity measured on day 15 relative to sham-treated control. Type of data set: functional. The gist of the method: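 Sprague-Dawley rats, sciatic nerve chronic constriction injury (four loose 4-0 silk ligatures, chloral hydrate anaesthesia); sham has nerve exposed without ligation. Model confirmed on day 14. Oral dosing in 0.5% methylcellulose, 10 mL/kg, twice daily on days 15–18. Read after first dose (day 15) and last dose (day 18). Von Frey withdrawal threshold and radiant-heat plantar withdrawal latency (30 s cutoff), each paw sampled four times and averaged; 10 rats/group.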

The target in data set [3] is Sigma non-opioid intracellular receptor 1 (Cavia porcellus, UniProt Q60492). The data set is described as follows: Displacement of [3H]-(+)-pentazocine from sigma-1 receptor in Dunkin Hartley guinea pig brain membranes after 180 mins by liquid scintillation counting analysis. Also noted: species or system Membrane. (In general: Displacement assays read how much labelled ligand stays bound in the presence of the test substance.)

For data set [4], the target named is Sodium channel protein type 9 subunit alpha (Homo sapiens) (UniProt Q15858). The data set is described as follows: Inhibition of from human Nav 1.7 channel expressed in HEK293 cells at 1 uM after 5 mins by electrophysiological analysis. Type of data set: cell-based.
The target of data set [5] is Cannabinoid receptor 2 (Homo sapiens) (UniProt P34972). The data set is described as follows: Displacement of [3H]-CP-55940 from human CB2 receptor expressed in HEK cells at 1 uM after 90 mins by liquid scintillation counting analysis. The following applies: HEK293. Type of data set: cell-based.
Data set [6] concerns the target T1, 5-hydroxytryptamine receptor 1A (Rattus norvegicus) (UniProt P19327).
T1 sequence (whole entry): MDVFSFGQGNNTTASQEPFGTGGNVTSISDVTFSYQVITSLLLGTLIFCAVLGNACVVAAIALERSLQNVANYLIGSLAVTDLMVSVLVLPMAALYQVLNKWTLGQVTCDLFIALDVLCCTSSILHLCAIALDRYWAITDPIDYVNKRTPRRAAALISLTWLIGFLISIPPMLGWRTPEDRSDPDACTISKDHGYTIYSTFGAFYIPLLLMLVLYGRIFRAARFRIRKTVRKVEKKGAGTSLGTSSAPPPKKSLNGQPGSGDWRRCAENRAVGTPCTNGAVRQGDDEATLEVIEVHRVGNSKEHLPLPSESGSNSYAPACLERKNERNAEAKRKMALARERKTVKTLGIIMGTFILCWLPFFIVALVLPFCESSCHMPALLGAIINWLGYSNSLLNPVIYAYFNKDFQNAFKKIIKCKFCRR
The data set is described as follows: Displacement of [3H]-8-OH-DPAT from rat cerebral cortex 5-HT1A receptor at 1 uM after 30 mins by liquid scintillation counting analysis. In kind it is tissue-based.

Chain of Sigma non-opioid intracellular receptor 1 (Q60492 whole entry): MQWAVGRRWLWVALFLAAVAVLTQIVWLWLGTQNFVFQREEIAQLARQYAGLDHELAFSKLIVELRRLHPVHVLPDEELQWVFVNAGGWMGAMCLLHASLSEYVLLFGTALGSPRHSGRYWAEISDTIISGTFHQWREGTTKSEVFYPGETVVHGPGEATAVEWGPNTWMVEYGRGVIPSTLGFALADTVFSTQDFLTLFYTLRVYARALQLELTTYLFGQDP
Chain of Norepinephrine transporter (Rattus norvegicus) (Q9WTR4 as listed by the source): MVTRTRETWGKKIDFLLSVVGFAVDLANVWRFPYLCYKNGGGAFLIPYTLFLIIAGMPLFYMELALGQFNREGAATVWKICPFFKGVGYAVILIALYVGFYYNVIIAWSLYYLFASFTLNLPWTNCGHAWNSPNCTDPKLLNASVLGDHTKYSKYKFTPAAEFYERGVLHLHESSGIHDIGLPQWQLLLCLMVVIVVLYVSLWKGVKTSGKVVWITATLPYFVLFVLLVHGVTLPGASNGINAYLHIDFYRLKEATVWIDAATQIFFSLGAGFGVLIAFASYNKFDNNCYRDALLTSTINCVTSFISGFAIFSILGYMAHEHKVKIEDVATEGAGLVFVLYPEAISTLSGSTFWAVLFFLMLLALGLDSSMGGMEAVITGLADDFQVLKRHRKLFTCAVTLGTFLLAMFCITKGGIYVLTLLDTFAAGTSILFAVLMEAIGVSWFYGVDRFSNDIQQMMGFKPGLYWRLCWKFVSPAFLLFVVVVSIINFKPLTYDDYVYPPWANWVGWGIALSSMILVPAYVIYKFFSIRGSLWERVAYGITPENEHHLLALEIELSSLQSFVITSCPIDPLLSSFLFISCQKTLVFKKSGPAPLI
Chain of Sodium channel protein type 9 subunit alpha (Homo sapiens) (Q15858 whole entry, looked up): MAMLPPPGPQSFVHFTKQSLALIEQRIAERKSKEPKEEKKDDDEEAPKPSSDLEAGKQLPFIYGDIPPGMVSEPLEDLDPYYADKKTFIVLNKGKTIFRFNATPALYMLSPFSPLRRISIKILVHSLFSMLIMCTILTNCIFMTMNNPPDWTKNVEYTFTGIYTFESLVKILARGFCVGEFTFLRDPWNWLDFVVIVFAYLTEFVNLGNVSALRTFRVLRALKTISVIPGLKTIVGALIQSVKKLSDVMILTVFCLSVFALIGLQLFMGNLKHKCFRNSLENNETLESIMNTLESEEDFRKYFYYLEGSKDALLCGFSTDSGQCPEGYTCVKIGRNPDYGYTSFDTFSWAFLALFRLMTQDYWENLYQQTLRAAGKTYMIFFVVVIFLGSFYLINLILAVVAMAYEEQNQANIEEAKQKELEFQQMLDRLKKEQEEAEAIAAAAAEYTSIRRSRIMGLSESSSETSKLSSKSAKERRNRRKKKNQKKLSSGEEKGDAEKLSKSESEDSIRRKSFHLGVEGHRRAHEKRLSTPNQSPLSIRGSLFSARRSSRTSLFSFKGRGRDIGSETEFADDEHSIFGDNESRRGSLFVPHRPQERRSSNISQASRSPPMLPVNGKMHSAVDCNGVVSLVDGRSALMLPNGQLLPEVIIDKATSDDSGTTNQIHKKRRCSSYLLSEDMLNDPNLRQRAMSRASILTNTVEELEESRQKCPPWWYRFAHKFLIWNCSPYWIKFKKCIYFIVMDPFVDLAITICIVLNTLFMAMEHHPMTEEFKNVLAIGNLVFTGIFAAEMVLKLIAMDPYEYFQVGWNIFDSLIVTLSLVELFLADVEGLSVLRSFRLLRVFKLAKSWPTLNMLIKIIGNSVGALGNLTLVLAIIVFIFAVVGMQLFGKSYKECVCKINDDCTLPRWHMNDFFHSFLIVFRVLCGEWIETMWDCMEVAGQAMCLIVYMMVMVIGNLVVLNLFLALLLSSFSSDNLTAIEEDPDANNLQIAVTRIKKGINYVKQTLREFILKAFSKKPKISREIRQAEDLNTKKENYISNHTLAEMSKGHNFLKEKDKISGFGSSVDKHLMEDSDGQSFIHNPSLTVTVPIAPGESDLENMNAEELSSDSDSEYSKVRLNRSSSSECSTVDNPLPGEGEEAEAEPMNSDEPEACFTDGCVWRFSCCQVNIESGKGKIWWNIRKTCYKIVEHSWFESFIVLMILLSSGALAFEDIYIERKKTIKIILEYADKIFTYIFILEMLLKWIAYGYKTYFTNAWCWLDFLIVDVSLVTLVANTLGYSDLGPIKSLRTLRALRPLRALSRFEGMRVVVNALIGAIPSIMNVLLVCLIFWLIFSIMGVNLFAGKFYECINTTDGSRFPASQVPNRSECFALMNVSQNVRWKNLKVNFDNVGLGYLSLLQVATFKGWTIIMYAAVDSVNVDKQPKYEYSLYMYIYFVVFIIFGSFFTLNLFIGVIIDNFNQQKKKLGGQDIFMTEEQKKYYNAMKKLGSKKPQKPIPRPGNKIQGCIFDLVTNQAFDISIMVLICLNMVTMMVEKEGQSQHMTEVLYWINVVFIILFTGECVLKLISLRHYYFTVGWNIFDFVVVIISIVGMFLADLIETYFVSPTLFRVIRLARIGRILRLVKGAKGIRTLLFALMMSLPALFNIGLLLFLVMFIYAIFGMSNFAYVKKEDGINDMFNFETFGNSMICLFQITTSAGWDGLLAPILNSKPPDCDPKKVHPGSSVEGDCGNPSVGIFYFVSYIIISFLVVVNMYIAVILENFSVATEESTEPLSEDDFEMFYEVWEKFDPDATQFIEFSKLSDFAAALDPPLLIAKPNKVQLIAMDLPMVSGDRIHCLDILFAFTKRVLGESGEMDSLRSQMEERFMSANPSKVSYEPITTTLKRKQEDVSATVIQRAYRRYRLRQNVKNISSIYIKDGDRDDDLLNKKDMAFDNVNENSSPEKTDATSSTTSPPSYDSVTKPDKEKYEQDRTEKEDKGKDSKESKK
Chain of Cannabinoid receptor 2 (Homo sapiens) (P34972 whole entry): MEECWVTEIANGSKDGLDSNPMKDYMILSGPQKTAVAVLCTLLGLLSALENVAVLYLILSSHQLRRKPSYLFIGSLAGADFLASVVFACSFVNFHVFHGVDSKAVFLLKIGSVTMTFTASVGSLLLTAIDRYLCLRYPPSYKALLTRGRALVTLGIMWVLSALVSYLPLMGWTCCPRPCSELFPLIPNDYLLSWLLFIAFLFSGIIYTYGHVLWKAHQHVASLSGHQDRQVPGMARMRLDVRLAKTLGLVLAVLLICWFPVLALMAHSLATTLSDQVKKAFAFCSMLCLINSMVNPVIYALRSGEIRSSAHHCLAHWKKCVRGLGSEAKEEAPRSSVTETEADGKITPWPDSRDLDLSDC

Take `Cc1nc(-c2ccc(Cl)cc2)nc(OCCCN2CCCCC2)c1Cl`: the Tmax – broadly, the time at which the peak concentration occurs – in data set [1] is 30 min. Moreover, the inhibition – broadly, the share of the control response that was lost under treatment – in data set [2] was below 50%; in the data set with Rattus norvegicus, “Dose-dependent effect”; in data set [4], below 50%; in data set [5] it was below 50%; in data set [6] it was below 50%. In addition, in the data set with Rattus norvegicus (360 h), the ED50 – broadly, the midpoint of the dose-response relation – stood at 47.2 mg/kg. The pKi (usually −log10 of the Ki, conventionally taken in molar units) in data set [3] was 8.97.
